Assay results published in ChEMBL document CHEMBL2311475, “Highly solvatochromic fluorescent naphthalimides: design, synthesis, photophysical properties and fluorescence switch-on sensing of ct-DNA” (Bioorg Med Chem Lett, 2013).
Activity calls are given as the source filed them. The rule behind the calls is not given here.

Tests used:
Assay type in all cases: nucleic-acid assay
Details in all cases: Bos taurus
DNA [1] = assay: Displacement of ethidium bromide from calf thymus DNA at 3.5 to 75 uM by fluorescence spectrophotometric analysis
DNA [2] = assay: Binding affinity to calf thymus DNA at 1:1 compound:DNA ratio by fluorescence titration method
Outline: (§1)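 Fluorescence titration: probe held at 30 μM in aqueous phosphate buffer, pH 7.0, at room temperature, with increasing concentrations of ct-DNA added. Emission spectra were recorded at each step.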

DNA [3] = assay: Binding affinity to calf thymus DNA at 1:0.67 to 1:2 DNA:compound ratio by UV-Vis spectrophotometric analysis
Outline: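 Absorption spectra of the probe were recorded in aqueous phosphate buffer, pH 7.0, while ct-DNA was added gradually. Shifts in band position and changes in intensity were followed.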

DNA [4] = assay: Binding affinity to calf thymus DNA assessed melting temperature at 2:1 compound:DNA ratio by thermal denaturation assay (reference value: 65.83 degC)
DNA [5] = assay: Binding affinity to calf thymus DNA assessed melting temperature at 1:1.5 compound:DNA ratio by thermal denaturation assay (reference value: 65.83 degC)
DNA [6] = assay: Binding affinity to calf thymus DNA assessed melting temperature at 1:1 compound:DNA ratio by thermal denaturation assay (reference value: 65.83 degC)
DNA [7] = assay: Binding affinity to calf thymus DNA assessed melting temperature at 1:0.5 compound:DNA ratio by thermal denaturation assay (reference value: 65.83 degC)
DNA [8] = assay: Binding affinity to calf thymus DNA at 30 uM by in presence of increasing concentration of DNA by Benesi-Hildebrand plot analysis
DNA [9] = assay: Binding affinity to calf thymus DNA at 30 uM by fluorescence titration method; outline: as §1

Row | Activity (DNA [1]) | Activity (DNA [2]) | Activity (DNA [3]) | Tm (DNA [4]) [°C] | Tm (DNA [5]) [°C] | Tm (DNA [6]) [°C] | Tm (DNA [7]) [°C] | K (DNA [8]) [×10⁴ /M] | Activity (DNA [9]) | Compound
1 | inactive | Active | inactive |  |  |  |  |  |  | C#CCN1C(=O)c2cccc3c(C#Cc4ccc(N(C)C)cc4)ccc(c23)C1=O
2 | inactive |  | inactive | 63.2 | 64.3 | 64.9 | 65.6 | 3.98 | Active | C#CCN1C(=O)c2cccc3c(C#Cc4ccc(C#N)cc4)ccc(c23)C1=O
